Measurements taken from ChEMBL document CHEMBL1122013, “Inhibitors of gastric acid secretion: 3,4-diamino-1,2,5-thiadiazole 1-oxides and 1,1-dioxides as urea equivalents in a series of histamine H2-receptor antagonists” (J Med Chem, 1982).
“And” between values parts separate entries of the source, which are not always exact repeats. Identical values can stand only once.

Experiments:
[1] = target: Histamine H2 receptor (Cavia porcellus) (UniProt P47747); test: In vitro inhibition of Histamine H2 receptor by measuring its ability to block dimaprit-stimulated chronotropic response of guinea pig atrium strips; format: tissue-based; conditions: Cardiac atrium
[2] = Slope value of the compound
Canis familiaris [3] = test: Inhibition of acid output in dogs (iv); format: functional; conditions: Canis lupus familiaris
Procedure, shortened: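 Dogs with gastric fistula under histamine stimulation. The compound is dissolved in aqueous vehicle with 1 equiv of HCl. It is given orally (po), or intravenously (iv) immediately before histamine. Acid secretion is measured over the period of maximum effect, 0-30 min after histamine. ED50 and confidence limits come from analysis of variance over four dose levels, with 3-5 dogs per dose.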

Canis familiaris [4] = test: Inhibition of acid output in dogs (po); format: functional; conditions: Canis lupus familiaris
Procedure, shortened: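 Dogs with a gastric fistula, stimulated with histamine, were dosed orally with compound solubilized in aqueous vehicle containing 1 equiv of HCl. Gastric secretion was measured over the period of maximum effectiveness (0-30 min after histamine). ED50 and confidence limits came from analysis of variance across four dose levels with 3-5 dogs per dose.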

Histamine H2 receptor = Histamine H2 receptor (Cavia porcellus, UniProt P47747); test: In vitro inhibition of Histamine H2 receptor by measuring its ability to block the histamine-stimulated adenylate cyclase of guinea pig hippocampal homogenate; format: tissue-based, Hippocampus
[5] = Ratio (po/iv) value of the compound; format: functional
[6] = target: Histamine H2 receptor (Cavia porcellus) (UniProt P47747); conditions: Cardiac atrium

Sequence of Histamine H2 receptor (Cavia porcellus) (P47747 whole entry): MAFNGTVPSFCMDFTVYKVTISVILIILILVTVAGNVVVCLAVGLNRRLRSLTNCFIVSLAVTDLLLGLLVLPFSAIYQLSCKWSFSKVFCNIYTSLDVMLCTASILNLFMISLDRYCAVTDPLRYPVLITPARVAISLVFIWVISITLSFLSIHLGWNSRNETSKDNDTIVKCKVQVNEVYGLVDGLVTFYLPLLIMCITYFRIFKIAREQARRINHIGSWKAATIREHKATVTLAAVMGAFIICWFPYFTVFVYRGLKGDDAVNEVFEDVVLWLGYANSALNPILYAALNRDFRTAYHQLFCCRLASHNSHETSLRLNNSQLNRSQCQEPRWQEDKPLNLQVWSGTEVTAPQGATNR
Sequence of Histamine H2 receptor (P47747 whole entry): as above

## Cc1[nH]cnc1CSCCNc1n[s+]([O-])nc1N (stereo not given)
[1]
  -Log KB: 5.98
[2]
  Slope: 0.85

## CN/C(=N\CCSCc1nc[nH]c1C)NC#N [CIMETIDINE]
Canis familiaris [3]
  ED50: 1.84 mg/kg
[2]
  Slope: 0.9 and 0.78

## CNC(=C[N+](=O)[O-])NCCSCc1ccc(CN(C)C)o1 [RANITIDINE]
Canis familiaris [3]
  ED50: 0.04 mg/kg
Canis familiaris [4]
  ED50: 0.42 mg/kg
Histamine H2 receptor
  Ki: 501 nM
[2]
  Slope: 1.6 and 0.76
[5]
  Ratio: 14
[6]
  -Log KB: 7.32

## Nc1n[s+]([O-])nc1NCCCOc1cccc(CN2CCCCC2)c1 (stereo not given)
[2]
  Slope: 1.4 and 1.73

## CNc1n[s+]([O-])nc1NCCSCc1ccc(CN(C)C)o1 (stereo not given)
Canis familiaris [3]
  ED50: 0.05 mg/kg
Canis familiaris [4]
  ED50: 0.3 mg/kg
[1]
  -Log KB: 7.85
[2]
  Slope: 1.03
[5]
  Ratio: 6

## CN(C)Cc1ccc(CSCCNc2n[s+]([O-])nc2N)o1 (stereo not given)
[2]
  Slope: 1.1 and 0.55

## CN(C)Cc1ccc(CSCCNC2=NS(=O)(=O)N=C2N)o1
[2]
  Slope: 1.3 and 0.53

## N=C(N)Nc1nc(CSCCNc2n[s+]([O-])nc2N)cs1 (stereo not given)
[1]
  -Log KB: 8.17
[2]
  Slope: 0.85
